The assay concerns the target NAD-dependent protein deacylase sirtuin-6 (Homo sapiens, UniProt Q8N6T7). Nature of the assay: Activation of N-terminal his-tagged human SIRT6 expressed in Escherichia coli M15 [pREP4] assessed as increase in peptide demyristoylation at 20 uM incubated for 120 mins using Ac-EALPKK(Myr)-AMC substrate by FDL assay relative to control. The procedure, abridged: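 Demyristoylation: 1 µM recombinant SIRT6 preincubated with compound for 20 min at 37 °C in 50 mM Tris-HCl pH 8.0, BSA 1 mg/mL, 1 mM DTT, with 10 µM Ac-EALPKK(Myr)-AMC. Started with 1 mM NAD and run 120 min at 37 °C. Developed 120 min at 37 °C with 5 mg/mL trypsin/8 mM nicotinamide. Fluorescence read. Mean ± s.d., triplicate wells, three independent experiments.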

Structures are written as SMILES.

NAD-dependent protein deacylase sirtuin-6, sequence (Q8N6T7 whole entry): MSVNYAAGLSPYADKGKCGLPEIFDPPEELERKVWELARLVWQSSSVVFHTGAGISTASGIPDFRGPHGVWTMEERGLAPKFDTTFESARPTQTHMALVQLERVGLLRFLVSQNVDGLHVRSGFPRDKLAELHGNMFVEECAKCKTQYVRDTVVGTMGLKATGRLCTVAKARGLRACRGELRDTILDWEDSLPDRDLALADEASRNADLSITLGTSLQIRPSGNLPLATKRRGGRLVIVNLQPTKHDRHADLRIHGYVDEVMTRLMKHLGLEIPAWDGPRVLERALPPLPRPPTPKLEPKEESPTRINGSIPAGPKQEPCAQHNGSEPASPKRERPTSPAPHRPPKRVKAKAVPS

For `Cc1ccc(-c2cc(C(=O)Nc3cc(C(F)(F)F)ccc3Cl)c3ccccc3n2)c(C)c1`, the Activity was 92.3%.
Next, `COc1ccc(-c2cc(C(=O)N3CCN(C)CC3)c3ccccc3n2)cc1OC`: 105%.
Next, `COc1ccc(-c2cc(C(=O)Nc3ccc(F)cc3[N+](=O)[O-])c3ccccc3n2)cc1OC`: 65.7%; `COc1ccc(-c2cc(C(=O)Nc3ccc4ccccc4c3)c3ccccc3n2)cc1OC`: 139%; `COc1ccc(NC(=O)c2cc(-c3ccc(OC)c(OC)c3)nc3ccccc23)c([N+](=O)[O-])c1`: 87.2%.
Then `COc1ccc(-c2cc(C(=O)Nc3ccc(C(C)(C)C)cc3)c3ccccc3n2)cc1OC`, with 124%; and `COc1ccc(-c2cc(C(=O)Nc3ccc(F)c([N+](=O)[O-])c3)c3ccccc3n2)cc1OC`, with 96.9%.
Consider `Cc1ccc(-c2cc(C(=O)Nc3cc(C(F)(F)F)ccc3Cl)c3ccccc3n2)s1`, for which the Activity is 141%.
As to `COc1ccc(-c2cc(C(=O)NC3CCCC3)c3ccccc3n2)cc1OC`, the Activity is 124%.
`COc1ccc(-c2cc(C(=O)Nc3nc(-c4ccc(Cl)cc4)cs3)c3ccccc3n2)cc1OC`: the Activity stood at 91%.
Then `COc1cc(NC(=O)c2cc(-c3ccc(OC)c(OC)c3)nc3ccccc23)cc(OC)c1`, with 103%; and `COC(=O)c1c(NC(=O)c2cc(-c3ccc(OC)c(OC)c3)nc3ccccc23)sc2c1CCCC2`, with 95.2%; and `COc1ccc(-c2cc(C(=O)Nc3cccc(Cl)c3)c3ccccc3n2)cc1OC`, with 104%.
Then `COc1ccc(-c2cc(C(=O)Nc3cc(C(F)(F)F)ccc3Cl)c3ccccc3n2)cc1F`, with 91.2%; and `COc1ccc(-c2cc(C(=O)Nc3ccc(S(N)(=O)=O)cc3)c3ccccc3n2)cc1OC`, with 131%.
Then `COc1cccc(NC(=O)c2cc(-c3ccc(OC)c(OC)c3)nc3ccccc23)c1`, with 115%; and `COc1ccc(-c2cc(C(=O)Nc3cc(C(C)C)ccc3C)c3ccccc3n2)cc1OC`, with 131%.
As to `COc1ccc(-c2cc(C(=O)Nc3ccccc3Cl)c3ccccc3n2)cc1OC`, the Activity worked out at 105%.
For the compound `O=C(Nc1ccc(Oc2ccccc2)cc1)c1cc(-c2cc3ccccc3o2)nc2ccccc12`, the Activity was 118%.
As to `Cc1ccc(-c2cc(C(=O)Nc3cc(C(F)(F)F)ccc3Cl)c3ccccc3n2)cc1`, the Activity worked out at 109%.
Then `COc1ccc(-c2cc(C(=O)Nc3cccc(F)c3)c3ccccc3n2)cc1OC`, with 142%; and `COc1ccc(-c2cc(C(=O)Nc3ccc(F)cc3)c3ccccc3n2)cc1OC`, with 104%.
Next, `COc1ccc(-c2cc(C(=O)Nc3ccc(C(F)(F)F)cc3)c3ccccc3n2)cc1OC`: 142%.
Next, `COc1ccc(-c2cc(C(=O)Nc3ccc(F)c(F)c3)c3ccccc3n2)cc1OC`: 101%; `COc1ccc(-c2cc(C(=O)Nc3ccccc3Br)c3ccccc3n2)cc1OC`: 128%.
For `COC(=O)[C@H]1C2CCC(CC2)[C@@H]1NC(=O)c1cc(-c2ccc(OC)c(OC)c2)nc2ccccc12`, the Activity is 128%.
With `CCOC(=O)c1sc(NC(=O)c2cc(-c3ccc(OC)c(OC)c3)nc3ccccc23)nc1C`, the Activity came out at 90.3%.
As to `COc1ccc(-c2cc(C(=O)Nc3cc(S(N)(=O)=O)ccc3C)c3ccccc3n2)cc1OC`, the Activity came to 95.5%.
Turning to `COc1ccc(-c2cc(C(=O)Nc3ccc(F)c(Cl)c3)c3ccccc3n2)cc1OC`, the Activity worked out at 108%.
Turning to `O=C(Nc1cc(C(F)(F)F)ccc1Cl)c1cc(C2CCCC2)nc2ccccc12`, the Activity turned out to be 76.4%.
On to `O=C(Nc1cccc2ccccc12)c1cc(-c2cc3ccccc3o2)nc2ccccc12`, for which the Activity was 119%.
As for `COc1ccc(-c2cc(C(=O)Nc3sc(C)c(C)c3C#N)c3ccccc3n2)cc1OC`, the Activity turned out to be 95.1%.
Next, `COc1ccc(-c2cc(C(=O)NC34CC5CC(CC(O)(C5)C3)C4)c3ccccc3n2)cc1OC`: 86.1%.
Then `O=C(Nc1cc(C(F)(F)F)ccc1Cl)c1cc(-c2ccco2)nc2ccccc12`, with 141%.

These data come from ChEMBL document CHEMBL4622973, “Discovery of Potent Small-Molecule SIRT6 Activators: Structure-Activity Relationship and Anti-Pancreatic Ductal Adenocarcinoma Activity” (J Med Chem, 2020).
